Screens: PubChem, several laboratories
Runt-SMMHC FRET: inhibitors of human RUNX1 Runt domain binding to CBFb-SMMHC | AID 1434 | inhibition, % at 20 µM | Cerulean-Runt/Venus-CBFb-SMMHC FRET ratio 530/480, 1 h | Q01196+Q13951 | hit rate 0.74% among 220,000;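 active means mean inhibition across duplicate retests at 20 µM reaching about 50%, limit read from the data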;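 further: inhibitors lower the FRET ratio by blocking Runt binding to CBFb-SMMHC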
Target sequence (Q01196 whole entry, looked up, the tested form may be a part): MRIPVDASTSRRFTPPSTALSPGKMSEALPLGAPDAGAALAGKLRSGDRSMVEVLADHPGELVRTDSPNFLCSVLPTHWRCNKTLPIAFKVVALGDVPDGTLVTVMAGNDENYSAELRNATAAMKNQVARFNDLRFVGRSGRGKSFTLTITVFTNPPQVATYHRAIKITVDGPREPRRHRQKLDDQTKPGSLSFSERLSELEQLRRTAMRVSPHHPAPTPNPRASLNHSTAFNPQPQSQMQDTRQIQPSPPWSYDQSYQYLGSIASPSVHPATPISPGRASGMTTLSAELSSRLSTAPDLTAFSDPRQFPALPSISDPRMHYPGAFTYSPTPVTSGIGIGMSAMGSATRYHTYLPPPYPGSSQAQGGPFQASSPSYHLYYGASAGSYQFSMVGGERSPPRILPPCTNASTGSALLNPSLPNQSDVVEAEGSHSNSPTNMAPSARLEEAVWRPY
Target sequence (Q13951 whole entry, looked up, the tested form may be a part): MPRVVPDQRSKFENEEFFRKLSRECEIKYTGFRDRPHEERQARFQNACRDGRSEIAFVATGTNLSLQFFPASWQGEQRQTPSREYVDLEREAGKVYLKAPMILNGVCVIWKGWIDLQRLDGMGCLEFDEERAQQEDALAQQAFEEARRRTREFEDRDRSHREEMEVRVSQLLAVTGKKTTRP
RanGTP-Impb inh: disruptors of Ran-importin-beta complex formation – biochemical, FRET, CFP-Ran, YFP-importin-beta, homogeneous, primary screen | cell-free CFP-Ran/YFP-importin-beta FRET ratio | inhibition, % (no concentration beside the values) | hit rate 1.1% among 300,000 | AID 2216;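 active means more than half of the replicate wells show a fall in the fluorescence ratio signal beyond about 16%, limit read from the data, passing the limit was not always enough; inconclusive means exactly half of the replicate wells pass the set limit; inactive means fewer than half of replicates pass the limit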
Runt-CBFb FRET: inhibitors of human RUNX1 Runt domain binding to CBFb | Cerulean-Runt/Venus-CBFb FRET ratio 530/480, 1 h | inhibition, % at 20 µM | hit rate 0.46% among 220,000 | AID 1496;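 active means inhibition over about 50% at 20 µM in the single-dose screen, limit read from the data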
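test system = Cerulean-Runt domain fusion protein, energy donor | probe or stimulus = Venus-CBFb binding partner, 100 nM | incubation = two 1 h room-temperature incubations shielded from light | detection = fluorescence energy transfer, 422 nm excitation, 530/480 nm emission | measure = loss of energy transfer signal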
Hck Nef HTS: blocks Nef-activated human Hck kinase; inhibition, % at 20 µM; Recombinant Hck-YEEI plus Nef, Z-Lyte FRET kinase assay; hit rate 0.68% among 220,000;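 active means Hck-Nef kinase inhibition above about 50%, limit read from the data; inactive means inhibition below that limit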
Hits are given with their value; 0 = inactive; ? = inconclusive; - = no result given; + = active, no number. An excerpt weighted towards active compounds, which were near 1.8% of everything screened.

SMILES | Runt-SMMHC FRET | RanGTP-Impb inh | Runt-CBFb FRET | Hck Nef HTS
Cc1ccc2[nH]c(C(F)(F)F)cc(=O)c2c1 | 0 | 0 | 0 | 0
O=C(Nc1ccc2nc(-c3cccs3)c(-c3cccs3)nc2c1)N1CCOCC1 | 62 | 96 | 0 | 0
O=C(O)c1ccc(N/N=C/C2=Cc3ccccc3OC2)cc1 | 0 | 21.1 | 0 | 0
CN1CCN(Cc2c(O)ccc3c(=O)c(Oc4ccccc4Cl)c(C(F)(F)F)oc23)CC1 | 0 | 22 | 0 | 0
S=c1[nH]nc(-c2ccccn2)n1/N=C/c1ccc(Cl)c(Cl)c1 | 0 | 0 | 0 | 0
O=C(O)c1ccccc1C(=O)Nc1ccccc1 | 0 | 0 | 0 | 0
CCOC(=O)c1c(/N=C/c2ccc(O)cc2O)sc2c1CCC2 | 56 | 0 | 0 | 0
COc1ccccc1-c1coc2c(CN3CCCC(C)C3)c(O)ccc2c1=O (stereo unspecified) | - | 0 | - | -
NS(=O)(=O)c1ccc(NC(=O)COC(=O)COc2ccc(Cl)cc2)cc1 | 0 | 0 | 0 | 0
CC(NC(=O)CCN1N=C(c2ccccc2)CCC1=O)c1ccc2c(c1)OCCO2 (stereo unspecified) | 0 | 0 | 0 | 0
Cc1ccc(CNC(=O)c2cc3c(=O)n4ccccc4nc3n(Cc3ccco3)c2=N)cc1 | 0 | 78.3 | 88.3 | -
COCCNC(=S)NCc1ccc2[nH]c3c(c2c1)CCCC3 | 0 | 19 | 0 | 0
COc1ccc(OCC(=O)Nc2ccc(N3CCN(C(=O)c4ccccc4)CC3)c(Cl)c2)cc1 | - | 0 | - | -
CC(C)Cn1nc(NC(=O)C2CCCO2)c2cc3ccccc3nc21 (stereo unspecified) | 0 | 27.2 | 0 | 0
Cc1ccc(CN2CCN(Cc3ccco3)CC2)cc1 | - | 0 | - | -
Cc1cccc2cc3c(NC(=O)CC(C)C)nn(C)c3nc12 | 0 | 0 | 0 | 0
O=C(Cc1nc2ccccc2s1)c1ccc(O)cc1O | 114 | 0 | 0 | 0
CC(C)Cn1c(N)c(C(=O)COC(=O)c2cc(-c3ccco3)nc3ccccc23)c(=O)n(C)c1=O | 0 | 0 | 0 | 0
Oc1c(C=NCc2ccncc2)sc2ccccc12 | 66 | 0 | 0 | 0
COC(=O)CSc1nc2sc3c(c2c(=O)n1C1CCCCC1)CCN(C)C3 | 0 | 26.3 | 0 | 0
COc1ccc(C(=O)NC(C)c2nnc(SCC(=O)NC3CCCC3)n2C)cc1 (stereo unspecified) | - | 0 | - | -
CCOC(=O)/C(=C/c1ccc(N2CCC(c3ccccc3)=N2)cc1)C(C)=O | 78.7 | 0 | 0 | 0
O=C(Cc1cc(=O)oc2cc(O)ccc12)NC(Cc1ccc(Cl)cc1)C(=O)O (stereo unspecified) | - | 50.4 | - | -
CN(C)Cc1cc(O)c(CN(C)C)cc1O | 69 | 0 | 0 | 0
CN(C)Cc1c(O)c(Cl)cc2c3c(c(=O)oc12)CCCC3 | 58.7 | 42.9 | 87.5 | 137.0
SMILES | Runt-SMMHC FRET | RanGTP-Impb inh | Runt-CBFb FRET | Hck Nef HTS
Cn1c(=O)c(C(=O)COC(=O)c2cc(-c3ccco3)nc3ccccc23)c(N)n(Cc2ccccc2)c1=O | 0 | 0 | 0 | 61
COc1ccc(NC(=O)CSCC(=O)Nc2cccc3ncccc23)cc1 | - | 0 | - | -
Cn1c(=O)cc(N)n(Cc2ccccc2)c1=O | 0 | 0 | 0 | 0
COC(=O)c1ccc(C(=O)OC)c(NC(=S)N2CCN(C)CC2)c1 | 0 | 32 | 0 | 0
COc1cc2c(cc1OC)CN(C(=O)Cc1c(F)cccc1Cl)CC2 | - | 0 | - | -
Oc1cccc(/C=N/NC(=S)Nc2cccnc2)c1O | 0 | 0 | 0 | 0
NC(=O)C(=O)N/N=C/c1c(F)c(F)c(F)c(F)c1F | 0 | 0 | 0 | 0
CC(C)CNC(=S)N(CCCO)Cc1cc2cc3c(cc2[nH]c1=O)OCCO3 | - | 31 | - | -
COCc1ccc(CN2CCC(n3nccc3NC(=O)CCCc3ccccc3)CC2)o1 | - | 0 | - | -
N=c1c(C(=O)NCc2ccco2)cc2c(=O)n3ccccc3nc2n1Cc1ccc(Cl)cc1 | 0 | 125.6 | 65.9 | 0
CCN(CC)c1ccc2cc(C(N)=O)c(=O)oc2c1 | 95 | 153 | 0 | 123
CCn1nc(NC(=O)C(C)C)c2cc3cccc(C)c3nc21 | - | 48 | - | -
Cc1cccn2c(=O)c3cc(C(=O)NCc4cccnc4)c(=N)n(C(C)C)c3nc12 | 78.7 | 182.5 | 0 | 161.2
CCc1c(C)c(C#N)c2nc3ccccc3n2c1NCc1ccco1 | 71.6 | ? | 0 | 0
O=C(CNC(=O)c1sc2ccccc2c1Cl)NCc1cccc(C(F)(F)F)c1 | - | 0 | - | -
CC(C)N1C(=O)S/C(=C\c2ccc(-c3ccc(Cl)c(C(=O)O)c3)o2)C1=O | - | 26 | - | -
CC(=O)c1c(C)[nH]c(C(=O)CSc2nnc(-c3ccco3)n2Cc2ccccc2)c1C | 0 | 0 | 0 | 0
CC(/C=C1\SC(=S)N(C(C(=O)O)c2ccccc2)C1=O)=C\c1ccccc1 (stereo unspecified) | 0 | 0 | 0 | 74.8
COc1ccc(C2c3ccc(O)cc3Oc3ncn(CC(C)C)c(=N)c32)cc1 (stereo unspecified) | 62 | 0 | 0 | 0
CCCCn1c(SCC(=O)OCC)nc2c(sc(=S)n2-c2ccccc2OC)c1=O | - | 0 | - | -
CC1(C)CC(NC(=S)Nc2ccc([N+](=O)[O-])cc2)CC(C)(C)N1 | 0 | 0 | 0 | 0
CC(=O)c1ccc2noc(-c3ccccc3)c2c1 | - | 0 | - | 0
O=C(N/N=C/c1c(O)n(-c2ccc(Cl)cn2)c(=O)c2ccccc12)c1ccncc1 | 85.5 | 0 | 0 | 0
CCOC(=O)c1cc2occc2n1CC(=O)N1CCCc2ccccc21 | 0 | 0 | 0 | 0
CCSC1=C(C#N)C2(CCCCC2)C(C#N)C(=O)N1 (stereo unspecified) | 0 | - | 0 | 0
SMILES | Runt-SMMHC FRET | RanGTP-Impb inh | Runt-CBFb FRET | Hck Nef HTS
CCOC(=O)/C=C1/N(C)c2ccccc2C1(C)C | 0 | 0 | 0 | 0
S=c1[nH]nc(-c2ccccn2)n1/N=C/c1ccc(-c2ccccc2Cl)o1 | 0 | 0 | 0 | 76
CNC(=S)NC(CC(=O)OC)c1ccc2c(c1)OCO2 (stereo unspecified) | 0 | 0 | 0 | 0
COc1ccc2c(C#N)c3ccccn3c2c1 | 91.9 | 0 | 0 | 0
COC(=O)C1=C(C)N=C2SC(C#N)=C(N)N2C1c1ccc(OC)cc1 (stereo unspecified) | 0 | 21.1 | 0 | 0
CCCc1cc(NCC2CCCO2)n2c(nc3ccccc32)c1C#N (stereo unspecified) | 55.1 | 52.1 | 0 | 121.5
NC(=O)c1cc2cc(Cl)ccc2oc1=O | 0 | 0 | 0 | 0
CC(C)CN(C(=O)c1ccco1)C1CCS(=O)(=O)C1 (stereo unspecified) | - | 0 | - | -
